SIAE inh: human SIAE inhibition, primary screen. SIAE FP-Rh probe binding, fluorescence polarization. inhibition, % at 9.66 µM. 370,000 compounds, 0.69% hits;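 active = inhibition above a cutoff: mean of compounds within the control limits plus 3 SD of those, cut at about 17% in these data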
Target sequence (Q9HAT2 whole entry, looked up): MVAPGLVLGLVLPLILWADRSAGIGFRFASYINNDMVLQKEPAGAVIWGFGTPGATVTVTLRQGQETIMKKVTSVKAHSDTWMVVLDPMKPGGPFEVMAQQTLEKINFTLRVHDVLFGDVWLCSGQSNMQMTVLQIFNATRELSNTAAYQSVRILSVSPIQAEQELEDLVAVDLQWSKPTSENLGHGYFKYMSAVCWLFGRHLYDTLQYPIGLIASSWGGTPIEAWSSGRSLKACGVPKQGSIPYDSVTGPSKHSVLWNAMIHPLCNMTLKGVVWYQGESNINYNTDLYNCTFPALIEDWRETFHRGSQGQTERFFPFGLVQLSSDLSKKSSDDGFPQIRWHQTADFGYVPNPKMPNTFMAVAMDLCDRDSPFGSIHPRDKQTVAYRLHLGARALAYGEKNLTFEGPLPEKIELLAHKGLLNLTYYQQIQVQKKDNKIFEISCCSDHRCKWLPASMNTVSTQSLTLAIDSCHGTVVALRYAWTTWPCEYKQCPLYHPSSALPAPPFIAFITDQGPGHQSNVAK
mABHD4 FP: inhibits mouse alpha/beta hydrolase domain 4. inhibition, % at 8.92 µM. AID 720543. purified mABHD4, FP-Rh probe fluorescence polarization. Q8VD66. 370,000 compounds, 0.54% hits;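 active = inhibition exceeding the mean over every tested compound plus 3 SD, cut at about 30% in these data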
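Assay system: wild-type mouse ABHD4 protein; compound: single nominal dose of 8.92 µM, 0.89% DMSO final; schedule: 45 min + 60 min at 25 °C; measured by: FP readout, ex 525 nm / em 598 nm; evaluation: % inhibition of FP-Rh probe binding versus controls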
HTRA1 inhibitor: blocks human HTRA1 serine peptidase; Q92743; recombinant HTRA1, FP-rhodamine activity-based probe, fluorescence polarization; inhibition, % at 5.96 µM; 340,000 compounds, 0.5% hits; AID 504803; in the data active = inhibition above about 36%
PRMT1 inh: inhibitors of human PRMT1. Q99873. recombinant PRMT1, activity-based probe fluorescence polarization. inhibition, % at 2.79 µM. 370,000 compounds, 1.3% hits;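 active = inhibition above about 21% made by adding two undisclosed values, limit read from the data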
TCR CD3 inh: inhibitors of human TCR-CD3 interaction; TAMRA-labeled TCR probe fluorescence, biochemical; inhibition, % at 9.4 µM; 360,000 compounds, 0.37% hits; in the data active = inhibition above about 19%;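 also: recombinant mutant TCR 2C K166C tagged with TAMRA read by polarization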
mABHD4 conf: ABHD4 (mouse) inhibition, FP confirmation | shares compounds with mABHD4 FP | purified mABHD4, FP-Rh probe fluorescence polarization | inhibition, % at 8.92 µM | 1,800 compounds, 55% hits | AID 720658;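 active = mean inhibition across replicates above the hit cutoff set in the primary screen, cut at about 30% in these data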
Of the large screens only hits and unclear results are named; the others gave an inactive call (follow-up assays come after a bar, where shown); ! = not confirmed by another sample. The list is not random: actives were taken first. Their share in the collection is about 2.5%.

COC(=O)c1cc(-c2ccc(F)cc2OCc2ccccc2)c(=O)n2c1CCC2	none (no result: HTRA1 inhibitor, TCR CD3 inh)
Oc1csc(Cc2nc(-c3ccc(-c4ccccc4)cc3)cs2)n1	mABHD4 FP 33 | mABHD4 conf inactive
COc1ccccc1/C=C1\SC(=S)N(NS(=O)(=O)c2ccc(C)cc2)C1=O	none
O=C(COc1ccc(F)c(Cl)c1)N[C@H]1CCCN(CC2CC2)C1	none (no result: HTRA1 inhibitor, TCR CD3 inh)
COc1ccc(N2C(=O)C3CC(C)=C(C)CC3C2=O)c(OC)c1 (centres undefined)	none
CC(=O)/C(=N/Nc1ccc(C)cc1)Sc1nnc(CCc2ccccc2)n1-c1ccccc1	none
Cc1ccccc1N(Cc1cc(=O)[nH]c2ccccc12)C(=O)CCl	none
O=C(NCC1CCN(C(=O)C(=O)c2cccs2)CC1)c1ccncc1	none (no result: HTRA1 inhibitor)
CCCCCNC(=O)c1ccc2c(=O)[nH]c3c(C(=O)NCC4CCCO4)sc(=S)n3c2c1 (centres undefined)	mABHD4 FP 32 | mABHD4 conf 40
Cc1c(C(=O)O)cccc1-n1c(C)cc(/C=N/Nc2ccc([N+](=O)[O-])cn2)c1C	mABHD4 FP 30 | mABHD4 conf 48
O=C1/C(=C2\C(=O)N(Cc3ccc(F)cc3)c3ccccc32)SC(=S)N1CCS(=O)(=O)O	mABHD4 FP 76 | mABHD4 conf 100
C=CCN(c1ccccc1C(=O)NCC(=O)O)S(=O)(=O)c1ccc(C)cc1	none
CC(=O)Nc1ccc(Nc2nc3ccccc3nc2NS(=O)(=O)c2ccc(Cl)c([N+](=O)[O-])c2)cc1	mABHD4 FP 49.2 | mABHD4 conf 67.7
Cc1csc(NC(=O)c2cccc(Cn3nc(C)c(Br)c3C)c2)n1	mABHD4 FP 49.9 | mABHD4 conf inactive
Nc1[nH]c(C(=O)c2ccccc2)c(-c2ccc3c(c2)OCO3)c1C(=O)NCCc1c[nH]c2ccccc12	mABHD4 FP 33 (no result: HTRA1 inhibitor) | mABHD4 conf 39
COc1ccc(Nc2nc3ccccc3s2)cc1	none
COC(=O)[C@]12C[C@H](CC(=O)NCc3cccs3)C(=O)N(Cc3cccc4ccccc34)C1=C[C@H](C(C)(C)C)O[C@@H]2C	none (no result: HTRA1 inhibitor, TCR CD3 inh)
Nc1ccc2ccc(N)cc2c1	mABHD4 FP 35 (no result: HTRA1 inhibitor) | mABHD4 conf inactive
CC(C)(C)c1ccc(S(=O)(=O)/N=C2\C=C(NS(=O)(=O)c3ccccc3)C(=O)c3ccccc32)cc1	mABHD4 FP 36 | mABHD4 conf 60
O=S(=O)(Nc1cccc2c1ccc1cccn12)c1cccs1	mABHD4 FP 34 | mABHD4 conf inactive
Cc1c(C(=O)O)cccc1-c1ccc(/C=N/Nc2ccc(Br)cc2)o1	mABHD4 FP 35 | mABHD4 conf 42
CC(=O)N1CCC(=NNc2nc3ccccc3[nH]2)CC1	mABHD4 FP 30 (no result: HTRA1 inhibitor) | mABHD4 conf inactive
COc1ccccc1NS(=O)(=O)c1ccc(N/N=C/c2ccccc2OCC(=O)O)c([N+](=O)[O-])c1	mABHD4 FP 60 | mABHD4 conf 61
CCCCCCSc1ccc(-c2nc3ccccn3c2NCCCC)cc1	mABHD4 FP 43.9 | mABHD4 conf 50.2
CCc1ccc(S(=O)(=O)Nc2cc(SCC(=O)O)c(O)c3ccccc23)cc1	mABHD4 FP 31, PRMT1 inh 77 | mABHD4 conf 45
CCCCNc1c(-c2ccc(SC3CCCCC3)cc2)nc2cnccn12	mABHD4 FP 33.8! | mABHD4 conf inactive
Cc1ccc(Nc2nc(NCCO)c3ccccc3n2)cc1C	mABHD4 FP 35.1 | mABHD4 conf 78.0
CN(C(=O)c1cccc(NC(=O)Cc2ccc(NC(=O)C3CCCN(C(=O)c4ccccc4)C3)cc2)c1)C1CC1 (centres undefined)	none (no result: HTRA1 inhibitor)
CNc1sc(C(=O)c2ccc(F)cc2)c(N)c1-c1nc2ccccc2s1	mABHD4 FP 32 | mABHD4 conf 68
Cc1nc(N)sc1-c1csc(N(C)c2ccc(O)cc2)n1	mABHD4 FP 34.3 | mABHD4 conf inactive
O=C1C=C(Nc2ccc(O)cc2)CC(c2ccco2)C1 (centres undefined)	mABHD4 FP 44 | mABHD4 conf inactive
CC(C)(C)OC(=O)N[C@@H](Cc1ccccc1)c1nnc(SCC(=O)O)o1	none
CN1CCN(c2nc3ccccc3nc2C(C#N)S(=O)(=O)c2ccccc2)CC1 (centres undefined)	none (no result: HTRA1 inhibitor)
CCCCNc1c(-c2cccc(-c3ccc(OC)cc3)c2)nc2ccc(C)cn12	mABHD4 FP 30.1 | mABHD4 conf 35.4
Cc1nnc(NS(=O)(=O)c2ccc(N=Nc3ccc(N)nc3N)cc2)s1	mABHD4 FP 58 | mABHD4 conf 34
CCCCC(=O)NNC(=O)c1c(O)c2ccccc2[nH]c1=O	none
O=C(CSc1nnc(-c2cccs2)n1Cc1ccco1)Nc1ccc(OCc2ccccc2)cc1	none (no result: HTRA1 inhibitor, TCR CD3 inh)
Cc1ccc(NC(=O)CN2C(=O)NC(C)(CCc3ccccc3)C2=O)cc1 (centres undefined)	none
CCCCNc1c(-c2cccc(-c3cc(C(C)=O)cs3)c2)nc2ccc(C)cn12	none
CCCN1C(=O)/C(=c2\sc3nc(=O)c(Cc4ccc(C)cc4)nn3c2=O)c2ccccc21	none
O=C(NNC(=O)C1CCCCC1)c1ccco1	none
C=CCN(c1ccccc1C(=O)O)S(=O)(=O)c1ccc(NC(=O)OC)cc1	mABHD4 FP 35 | mABHD4 conf inactive
COc1ccc(NS(=O)(=O)c2cc(N)ccc2N2CCCC2)cc1	mABHD4 FP 39 | mABHD4 conf 32
COc1ccccc1NC(=S)N(CCCN1CCOCC1)Cc1cn(C)c2ccccc12	none
CN(C(=O)Cn1cnc2ccccc2c1=O)C1CCS(=O)(=O)C1 (centres undefined)	mABHD4 FP 50 | mABHD4 conf inactive
COc1cc(/C=N/NC(=O)C(Cc2c[nH]c3ccccc23)NC(=O)OCC(C)C)cc([N+](=O)[O-])c1OCc1ccccc1 (centres undefined)	none
CCOC(=O)c1c(C)oc2c1c(CN1CCN(CCO)CC1)c(O)c1ccccc12	none
CCCCNc1c(-c2ccc(-c3cccc(Cl)c3)cc2)nc2ccccn12	mABHD4 FP 39.8 | mABHD4 conf 31.7
COC(=O)[C@]12C[C@H](CC(=O)NCc3cccs3)C(=O)N(Cc3ccc(Cl)cc3Cl)C1=C[C@H](C1CCCC1)O[C@@H]2C	none (no result: HTRA1 inhibitor, TCR CD3 inh)
CC(C)C[C@H](NC(=O)c1nc[nH]c1C(=O)N[C@@H](CCCCNC(=O)OC(C)(C)C)C(=O)OC(C)(C)C)C(=O)OCc1ccccc1	none
COc1ccccc1-n1c(SC)nc2c(sc(=S)n2-c2ccccc2)c1=O	none
O=C(CCCN1C(=O)/C(=C\c2ccccc2)SC1=S)Nc1ccc(O)cc1C(=O)O	none
Nc1[nH]c(C(=O)c2ccccc2)c(-c2ccc(Cl)c(Cl)c2)c1C(=O)NCCc1c[nH]c2ccccc12	mABHD4 FP 33 (no result: HTRA1 inhibitor) | mABHD4 conf inactive

Screens deposited in PubChem BioAssay by The Scripps Research Institute Molecular Screening Center.
